Data taken from ChEMBL document CHEMBL4024760, “Specific Inhibition of Bacterial β-Glucuronidase by Pyrazolo[4,3-c]quinoline Derivatives via a pH-Dependent Manner To Suppress Chemotherapy-Induced Intestinal Toxicity” (J Med Chem, 2017).

What was measured:
Escherichia coli [1] = assay: Inhibition of N-terminal His-tagged Escherichia coli beta-glucuronidase expressed in Escherichia coli BL21 (DE3) assessed as residual activity using pNPG as substrate at 10 uM preincubated for 30 mins followed by substrate addition measured after 1 hr relative to control
Outline: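 Purified E. coli βG (20 ng) preincubated with 10 μM compound for 30 min at 37 °C in PBS pH 7.5 with 10% DMSO and 0.05% BSA. pNPG (20 mM stock) then added for 1 h, quenched with 2 N NaOH, and read at OD405. Result given as % activity versus a 10% DMSO control; n = 3.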

beta-glucuronidase = target: T1, beta-glucuronidase (Homo sapiens, UniProt P08236); assay: Inhibition of N-terminal His-tagged human beta-glucuronidase expressed in Escherichia coli BL21 (DE3) assessed as residual activity using pNPG as substrate at 10 uM preincubated for 30 mins followed by substrate addition measured after 1 hr relative to control; details: probe pNPG, read-out: Activity
T1 sequence (P08236 whole entry): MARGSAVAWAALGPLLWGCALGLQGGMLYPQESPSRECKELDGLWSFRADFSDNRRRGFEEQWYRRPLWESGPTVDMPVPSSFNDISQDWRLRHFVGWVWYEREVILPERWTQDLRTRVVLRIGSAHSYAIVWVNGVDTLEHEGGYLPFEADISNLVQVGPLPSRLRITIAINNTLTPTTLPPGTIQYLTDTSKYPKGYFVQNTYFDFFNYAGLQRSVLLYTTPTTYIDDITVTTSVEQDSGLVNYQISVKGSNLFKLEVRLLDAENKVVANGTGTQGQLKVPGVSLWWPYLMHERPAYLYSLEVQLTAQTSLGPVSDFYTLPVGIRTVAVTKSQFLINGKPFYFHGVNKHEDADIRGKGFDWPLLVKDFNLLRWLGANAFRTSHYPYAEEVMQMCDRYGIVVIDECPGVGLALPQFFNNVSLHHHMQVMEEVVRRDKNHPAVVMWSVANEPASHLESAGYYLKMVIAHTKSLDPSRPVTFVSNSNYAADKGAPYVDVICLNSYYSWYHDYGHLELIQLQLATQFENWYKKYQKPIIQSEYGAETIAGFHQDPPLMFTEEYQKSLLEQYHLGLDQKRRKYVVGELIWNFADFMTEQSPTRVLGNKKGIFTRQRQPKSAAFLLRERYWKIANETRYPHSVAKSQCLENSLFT

[2] = Inhibition of N-terminal His-tagged Escherichia coli beta-glucuronidase expressed in Escherichia coli BL21 (DE3) using pNPG as substrate preincubated for 30 mins followed by substrate addition measured after 1 hr
Outline: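 Purified E. coli βG (20 ng) preincubated 30 min at 37 °C with compound (0.64–10 000 nM) in PBS pH 7.5 containing 10% DMSO and 0.05% BSA. pNPG (20 mM stock) then added for 1 h, quenched with 2 N NaOH, and pNP read at 405 nm. IC50 derived from a four-parameter curve fit; SD of n = 3.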

[3] = system: Escherichia coli BL21(DE3); assay: Inhibition of beta-glucuronidase in Escherichia coli BL21 (DE3) using pNPG as substrate at 50 uM preincubated for 30 mins followed by substrate addition measured after 1 hr relative to control
Outline: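 BL21(DE3) E. coli grown overnight and diluted to OD600 0.1 in LB. Cells treated with compound (50, 10 or 2 μM) for 30 min at 37 °C, then pNPG (40 mM stock) added for 1 h. Cells pelleted at 6000g; supernatant quenched with NaOH and read at OD405. Activity given as % of a 1% DMSO control.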

Escherichia coli [4] = assay: Toxicity against Escherichia coli BL21(DE3) assessed as effect on cell growth at 100 uM after 6 hrs
Outline: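 BL21(DE3) E. coli (diluted to OD600 0.1 in LB after overnight growth) incubated with compound at a final 100 μM, shaking at 37 °C for 6 h. Growth measured by OD600; viability given as % of the untreated control.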

Activity (Escherichia coli [1]) [%] | activity at 1 h, 10 µM (beta-glucuronidase) [%] | IC50 [2] [nM] | inhibition [3] [%] | SMILES | Activity (Escherichia coli [4])
12 | 85.6 | 613 |  | Nc1n[nH]c2c1c(Nc1ccccc1O)nc1ccccc12 | 
2.33 | 106 |  |  | Nc1n[nH]c2c1c(Nc1ccccc1)nc1ccccc12 | 
10.3 | 79.8 | 281 |  | Nc1n[nH]c2c1c(Nc1ccccc1Cl)nc1ccccc12 | 
14.9 | 94.1 | 308 |  | Nc1n[nH]c2c1c(Nc1cccc(Cl)c1)nc1ccccc12 | 
99 | 83 |  |  | Nc1n[nH]c2c1c(O)nc1ccccc12 | 
99.2 | 102 |  |  | O=C1S/C(=C/c2ccc3cc(F)ccc3n2)C(=O)N1CCN1CCCC1 | 
114 | 82.2 |  |  | Fc1ccc(-c2cc(-c3ccc4cc(F)ccc4n3)nn2-c2ccccc2)cc1 | 
80.7 | 86.5 | > 10000 |  | Cc1cccc(Nc2nc3ccccc3c3[nH]nc(N)c23)c1 | 
14.8 | 93.6 | 673 |  | Cc1ccccc1Nc1nc2ccccc2c2[nH]nc(N)c12 | 
4.57 | 98.8 | 34.8 | > 80 | Nc1n[nH]c2c1c(Nc1ccc(Cl)cc1)nc1ccccc12 | Toxic
112 | 99 |  |  | Fc1ccc2nc(/C=N/NC3=NCCN3)ccc2c1 | 
6.35 | 88.2 | 55.6 | > 80 | Nc1n[nH]c2c1c(Nc1ccc(Cl)cc1)nc1ccc(Cl)cc12 | Toxic
107 | 96.5 |  |  | O=C1S/C(=C/c2ccc3cc(F)ccc3n2)C(=O)N1CCN1CCCCC1 | 
115 | 88.9 |  |  | O=C1NC(=O)/C(=C\c2ccc3cc(F)ccc3n2)S1 | 
113 | 88.9 |  |  | Fc1ccc(-c2cc(-c3ccc4cc(F)ccc4n3)n(-c3ccccc3)n2)cc1 | 
6.78 | 92.8 | 29.6 |  | Nc1n[nH]c2c1c(Nc1ccc(Cl)cc1)nc1cc(F)ccc12 | 
112 | 78.5 |  |  | NC(=S)N/N=C/c1ccc2cc(F)ccc2n1 | 
16.4 | 107 | 18 | > 80 | Nc1n[nH]c2c1c(Nc1ccc(Cl)cc1)nc1ccc(Br)cc12 | Toxic
11.3 | 62.2 | 598 |  | Nc1ccc(Nc2nc3ccccc3c3[nH]nc(N)c23)cc1 | 
112 | 80.2 |  |  | CN(C)CCCN1C(=O)S/C(=C/c2ccc3cc(F)ccc3n2)C1=O | 
8.67 | 106 | 626 |  | Nc1n[nH]c2c1c(Nc1ccc(O)cc1)nc1ccccc12 | 
5.66 | 101 | 98.2 |  | Nc1n[nH]c2c1c(Nc1ccc(C(F)(F)F)cc1)nc1ccccc12 | 
6 | 78.3 | 884 |  | Nc1n[nH]c2c1c(Nc1cccc(O)c1)nc1ccccc12 | 
99.1 | 84.6 |  |  | COc1ccc(-c2cc3cc(F)ccc3nc2/C=C2\SC(=O)NC2=O)cc1 | 
6.13 | 91.5 | 14.4 | > 80 | Cc1ccc(Nc2nc3ccc(Cl)cc3c3[nH]nc(N)c23)cc1 | Toxic
109 | 85.9 |  |  | O=C(O)CN1C(=O)S/C(=C/c2ccc3cc(F)ccc3n2)C1=O | 
6.84 | 91.5 | 38.1 | > 80 | Cc1ccc(Nc2nc3cc(F)ccc3c3[nH]nc(N)c23)cc1 | Toxic
111 | 87.9 |  |  | CCOC(=O)CN1C(=O)S/C(=C/c2ccc3cc(F)ccc3n2)C1=O | 
12.1 | 97.9 | 55.3 | > 80 | Cc1ccc(Nc2nc3ccc(Br)cc3c3[nH]nc(N)c23)cc1 | Toxic

Second part, the compound before the results:

SMILES | Activity (Escherichia coli [1]) [%] | activity at 1 h, 10 µM (beta-glucuronidase) [%] | IC50 [2] [nM] | inhibition [3] [%] | Activity (Escherichia coli [4])
Nc1n[nH]c2c1c(Nc1ccc(C(=O)O)cc1)nc1ccccc12 | 19 | 102 | 154 |  | 
Cc1cccc2c1nc(Nc1ccc(Cl)cc1)c1c(N)n[nH]c12 | 9.04 | 88.3 | 238 |  | 
Nc1n[nH]c2c1cnc1ccccc12 | 99.3 | 79.4 |  |  | 
O=C(O)[C@@H](O)[C@H]1OC(=O)[C@H](O)[C@H]1O [D-SACCHARIC ACID 1,4-LACTONE] | 75.7 | 33.5 | > 10000 |  | 
Cc1ccc(Nc2nc3c(C)cccc3c3[nH]nc(N)c23)cc1 | 6.8 | 85.7 | 24.7 |  | 
CCN(CC)CCNC(=O)c1ccc(/N=C2/c3ccccc3C(=O)c3c2ccn3Cc2ccccc2)cc1 | 87.4 | 86.9 |  |  | 
Cc1cc2c(n1CCCN(C)CCCn1c(C)cc3c1C(=O)c1ccccc1C3=O)C(=O)c1ccccc1C2=O | 73.5 | 79.8 |  |  | 
COc1cc(C(=O)C2CC2c2ccc3ccccc3n2)cc(OC)c1OC (centres undefined) | 112 | 85.4 |  |  | 
COc1cc(/C=C2\CN(C(=O)CN(C)C)C/C(=C\c3cc(OC)c(OC)c(OC)c3)C2=O)cc(OC)c1OC | 34.1 | 92.4 |  |  | 
CCOC(=O)CSc1nc2ccccc2c2sc(C(=O)OCC)c(N)c12 | 101 | 108 |  |  | 
CNC(=S)N/N=C1\C(=O)c2ccccc2-c2occc21 | 104 | 86.8 |  |  | 
CC(=O)c1ccc(Nc2nc3ccccc3c3[nH]nc(N)c23)cc1 | 6 | 83.4 | 133 |  | 
Nc1n[nH]c2c1c(N)nc1ccccc12 | 86.3 | 83.9 |  |  | 
CCOc1ccc(NC(=S)N(CCO)Cc2cc3cc(C)cc(C)c3[nH]c2=O)cc1 | 8.83 |  | 846 |  | 
COc1cc(/C=C2\CNC/C(=C\c3cc(OC)c(OC)c(OC)c3)C2=O)cc(OC)c1OC | 111 | 107 |  |  | 
Nc1n[nH]c2c1c(Nc1ccc([N+](=O)[O-])cc1)nc1ccccc12 | 46.5 | 90.9 | 9200 |  | 
c1ccc2c(c1)c1nonc1c1ccoc21 | 111 | 82.7 |  |  | 
COc1ccc(-c2cc3ccccc3nc2C2CC(c3cc(OC)c(OC)c(OC)c3)=NN2C(N)=S)cc1 (centres undefined) | 114 | 89.5 |  |  | 
CCOc1nc2ccccc2c2[nH]nc(N)c12 | 102 | 80.5 |  |  | 
COc1ccc(-c2nc3c4ccoc4c4ccccc4c3[nH]2)cc1 | 112 | 85.4 |  |  | 
O=C1c2ccccc2-c2c(N3CCC(O)CC3)nc3ccccc3c21 | 74.9 | 80.6 |  |  | 
